Drawing on ChEMBL document CHEMBL1177835, “A note to the biological activity of benzoxazine derivatives containing the thioxo group” (Eur J Med Chem, 2010), this text covers MIC and Activity for nine compounds.

The term MIC denotes the smallest concentration in the dilution series that meets the test's criterion for growth inhibition.

Data set [1] deals with Mycobacterium tuberculosis. Nature of the data set: Antimycobacterial activity against Mycobacterium tuberculosis CNCTC My 331/88 after 14 days by microdilution method. To be noted: CNCTC My 331/88, 336 h. Type of data set: functional. The procedure, abridged:
(§1)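 MIC determined by a dilution micromethod. Strains came from the Czech National Collection of Type Cultures, Prague. Compounds were added to the medium as DMSO solutions. Each inoculum was also plated in parallel on Löwenstein–Jensen medium to check its sterility and growth. The M. avium strain is identical with ATCC 25291 and resistant to INH.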

The test system of data set [2] is Mycobacterium tuberculosis. The data set can be described thus: Antimycobacterial activity against Mycobacterium tuberculosis CNCTC My 331/88 after 21 days by microdilution method. Type of data set: functional. To be noted: CNCTC My 331/88, 504 h. Summed up:
as §1
For orientation: Broth dilution looks for growth in wells or tubes with falling amounts of substance.

Data set [3] deals with Mycobacterium kansasii. Nature of the data set: Antimycobacterial activity against Mycobacterium kansasii CNCTC My 235/80 after 14 days by microdilution method. In kind it is functional. To be noted: CNCTC My 235/80, 336 h. Summed up:
(§2)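 Dilution micromethod for MIC; compounds added to medium as DMSO solutions. Each strain also inoculated onto Löwenstein–Jensen medium to control inoculum sterility and growth. Strain 6509/96 is a clinical isolate; CNCTC strains from the Czech national type culture collection.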

The test system of data set [4] is Mycobacterium avium. The data set can be described thus: Antimycobacterial activity against Mycobacterium avium CNCTC My 330/88 after 14 days by microdilution method. Type of data set: functional. To be noted: CNCTC My 330/88, 336 h. Summed up: as §1
In data set [5] the test system is Mycobacterium avium. The data set can be described thus: Antimycobacterial activity against Mycobacterium avium CNCTC My 330/88 after 21 days by microdilution method. In kind it is functional. To be noted: CNCTC My 330/88, 504 h. The procedure, abridged:
as §1

In data set [6] the test system is Mycobacterium kansasii. The data set can be described thus: Antimycobacterial activity against Mycobacterium kansasii 6509/96 after 21 days by microdilution method. In kind it is functional. To be noted: 6509/96, 504 h. Summed up: as §2
Data set [7] concerns Mycobacterium kansasii. The data set can be described thus: Antimycobacterial activity against Mycobacterium kansasii CNCTC My 235/80 after 21 days by microdilution method. In kind it is functional. To be noted: CNCTC My 235/80, 504 h. Summed up:
as §2

Data set [8] has as its system Mycobacterium kansasii. The data set can be described thus: Antimycobacterial activity against Mycobacterium kansasii 6509/96 after 14 days by microdilution method. In kind it is functional. To be noted: 6509/96, 336 h. Summed up:
as §2

The test system of a further data set is HeLa. Nature of the data set: Cytotoxicity against human HeLa cells after 72 hrs by using methylene blue staining. Type of data set: functional, cell-based. Summed up:
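HeLa cells in RPMI 1640 with supplements, preincubated 48 h without compound. Compound dilutions were then applied to subconfluent monolayers for 72 h at 37 °C, 5% CO2. Cells were glutaraldehyde-fixed, stained with 0.05% methylene blue, eluted with 0.33 N HCl and read at OD 660 nm. CC50 taken at 50% intersection versus negative control.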

A further data set relates to HUVEC. The data set can be described thus: Antiproliferative activity against HUVEC after 72 hrs by using methylene blue staining. In kind it is cell-based. To be noted: human. Summed up: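 HUVEC in culture medium with ultraglutamine, gentamicin, 10% heat-inactivated FBS, 37 °C. Harvested in log phase by trypsinization; about 10,000 cells/well. Compounds in DMSO, diluted in DMEM, incubated 72 h at 37 °C, 5% CO2. Cells then glutaraldehyde-fixed, stained with 0.05% methylene blue for 15 min, eluted with 0.33 N HCl, OD 660 nm. GI50 taken at 50% intersection versus untreated control.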

A further data set has as its system K562. The data set can be described thus: Antiproliferative activity against human K562 cells after 72 hrs by celltiter-blue assay. Type of data set: functional, cell-based. The procedure, abridged: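 K-562 grown in RPMI 1640 with ultraglutamine, gentamicin, 10% heat-inactivated FBS at 37 °C; about 10,000 cells/well. Compounds dissolved in DMSO and diluted in DMEM, incubated 72 h at 37 °C, 5% CO2. Viability read by CellTiter-Blue resazurin reduction. GI50 taken where the dose-response curve crosses 50% of untreated control.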

In brackets after ≈: the same amount, converted by molar mass. Some results are limits rather than exact numbers.

Take `CO[C@H]1/C=C/O[C@@]2(C)Oc3c(C)c(O)c4c(O)c(c(/C=N/N5CCN(C)CC5)c(O)c4c3C2=O)NC(=O)/C(C)=C\C=C\[C@H](C)[C@H](O)[C@@H](C)[C@@H](O)[C@@H](C)[C@H](OC(C)=O)[C@@H]1C` [RIFAMPIN]: the MIC in data set [1] is 0.25 µM (≈ 0.206 µg/mL); in [2], 0.5 µM (≈ 0.411 µg/mL); in the data set with Mycobacterium kansasii [3], 0.25 µM (≈ 0.206 µg/mL); in the data set on Mycobacterium avium [4] it was 16 µM (≈ 13.2 µg/mL); against Mycobacterium avium [5], 65 µM (≈ 53.5 µg/mL); against Mycobacterium kansasii [6] it was 0.25 µM (≈ 0.206 µg/mL). Also, the MIC came out at 0.25 µM (≈ 0.206 µg/mL) against Mycobacterium kansasii [7] and 0.125 µM (≈ 0.103 µg/mL) in the data set with Mycobacterium kansasii [8].
For `O=c1oc2ccc(Cl)cc2c(=S)n1Cc1ccc(Cl)c(Cl)c1`, the MIC was 32 µM (≈ 11.9 µg/mL) in data set [1]; 32 µM (≈ 11.9 µg/mL) in data set [2]; 62.5 µM (≈ 23.3 µg/mL) with Mycobacterium kansasii [3]; 62.5 µM (≈ 23.3 µg/mL) in the data set with Mycobacterium avium [4]; 62.5 µM (≈ 23.3 µg/mL) against Mycobacterium avium [5]; 62.5 µM (≈ 23.3 µg/mL) against Mycobacterium kansasii [6]. The MIC against Mycobacterium kansasii [7] and against Mycobacterium kansasii [8] was 62.5 µM (≈ 23.3 µg/mL) throughout. Further, the Activity result in the data set with HeLa, in the data set with HUVEC and in the data set on K562 was “Toxic” each time.
With `O=c1oc2ccccc2c(=O)n1Cc1ccccc1`, the MIC amounted to 32 µM (≈ 8.1 µg/mL) in data set [1]; 32 µM (≈ 8.1 µg/mL) in data set [2]; 62.5 µM (≈ 15.8 µg/mL) in the data set on Mycobacterium kansasii [3]; 32 µM (≈ 8.1 µg/mL) with Mycobacterium avium [4]; 62.5 µM (≈ 15.8 µg/mL) in the data set on Mycobacterium avium [5]; 62.5 µM (≈ 15.8 µg/mL) against Mycobacterium kansasii [6]. For the same compound, the minimum inhibitory concentration (MIC) against Mycobacterium kansasii [7] and against Mycobacterium kansasii [8] was 62.5 µM (≈ 15.8 µg/mL) each time. In addition, the Activity result in the data set with HeLa, in the data set on HUVEC and with K562 was “Toxic” throughout.
`O=c1oc2ccccc2c(=S)n1Cc1ccc(Cl)c(Cl)c1`: the minimum inhibitory concentration (MIC) in [1] amounted to 1 µM (≈ 0.338 µg/mL); in [2], 1 µM (≈ 0.338 µg/mL); with Mycobacterium kansasii [3], 2 µM (≈ 0.676 µg/mL); against Mycobacterium avium [4], 1 µM (≈ 0.338 µg/mL); in the data set on Mycobacterium avium [5], 1 µM (≈ 0.338 µg/mL); with Mycobacterium kansasii [6] it was 4 µM (≈ 1.35 µg/mL). The MIC was determined as 4 µM (≈ 1.35 µg/mL) in the data set on Mycobacterium kansasii [7] and 2 µM (≈ 0.676 µg/mL) against Mycobacterium kansasii [8]. For the same compound, the Activity result in the data set with HeLa, in the data set on HUVEC and in the data set with K562 was “Toxic” throughout.
Regarding `O=c1oc2ccccc2c(=O)n1Cc1ccc(Cl)c(Cl)c1`, the MIC was determined as 32 µM (≈ 10.3 µg/mL) in [1]; 32 µM (≈ 10.3 µg/mL) in data set [2]; 62.5 µM (≈ 20.1 µg/mL) against Mycobacterium kansasii [3]; 32 µM (≈ 10.3 µg/mL) in the data set with Mycobacterium avium [4]; 32 µM (≈ 10.3 µg/mL) in the data set on Mycobacterium avium [5]; 62.5 µM (≈ 20.1 µg/mL) with Mycobacterium kansasii [6]. In addition, the minimal inhibitory concentration (MIC) against Mycobacterium kansasii [7] and with Mycobacterium kansasii [8] was 62.5 µM (≈ 20.1 µg/mL) in each case. The Activity entry in the data set on HeLa, in the data set with HUVEC and in the data set with K562 was “Toxic” each time.
Turning to `O=c1oc2ccc(Cl)cc2c(=S)n1Cc1ccc(F)cc1`, the MIC was 1 µM (≈ 0.322 µg/mL) in data set [1]; 1 µM (≈ 0.322 µg/mL) in data set [2]; 4 µM (≈ 1.29 µg/mL) against Mycobacterium kansasii [3]; 4 µM (≈ 1.29 µg/mL) in the data set with Mycobacterium avium [4]; 4 µM (≈ 1.29 µg/mL) against Mycobacterium avium [5]; 4 µM (≈ 1.29 µg/mL) against Mycobacterium kansasii [6]. The minimal inhibitory concentration (MIC) against Mycobacterium kansasii [7] stood at 8 µM (≈ 2.57 µg/mL); in the data set on Mycobacterium kansasii [8], 4 µM (≈ 1.29 µg/mL). Besides, the Activity result in the data set with HeLa, in the data set on HUVEC and in the data set with K562 was “Toxic” in each case.
Regarding `NNC(=O)c1ccncc1` [ISONIAZID], the minimal inhibitory concentration (MIC) in data set [1] is 1 µM (≈ 0.137 µg/mL); in [2], 1 µM (≈ 0.137 µg/mL); with Mycobacterium kansasii [3] it was greater than 250 µM; in the data set with Mycobacterium avium [4], greater than 250 µM; with Mycobacterium avium [5], greater than 250 µM; in the data set on Mycobacterium kansasii [6], 8 µM (≈ 1.1 µg/mL). Besides, the figures for the minimal inhibitory concentration (MIC) in the data set with Mycobacterium kansasii [7] and in the data set on Mycobacterium kansasii [8] were greater than 250 µM and 8 µM (≈ 1.1 µg/mL), respectively.
Take `Cc1ccc2oc(=O)n(Cc3ccccc3)c(=O)c2c1`: the MIC in [1] was 32 µM (≈ 8.55 µg/mL); in data set [2], 62.5 µM (≈ 16.7 µg/mL); against Mycobacterium kansasii [3], 62.5 µM (≈ 16.7 µg/mL); against Mycobacterium avium [4], 32 µM (≈ 8.55 µg/mL); in the data set with Mycobacterium avium [5], 62.5 µM (≈ 16.7 µg/mL); against Mycobacterium kansasii [6] it was 125 µM (≈ 33.4 µg/mL). For the same compound, the MIC in the data set with Mycobacterium kansasii [7] and against Mycobacterium kansasii [8] was 62.5 µM (≈ 16.7 µg/mL) each time. For the same compound, the Activity result in the data set with HeLa, in the data set on HUVEC and in the data set on K562 was “Toxic” throughout.
On to `S=c1oc2ccccc2c(=S)n1Cc1ccc(Cl)c(Cl)c1`, for which the MIC in data set [1] came to 1 µM (≈ 0.354 µg/mL); in [2], 2 µM (≈ 0.709 µg/mL); against Mycobacterium kansasii [3], 4 µM (≈ 1.42 µg/mL); in the data set with Mycobacterium avium [4], 0.5 µM (≈ 0.177 µg/mL); against Mycobacterium avium [5] it was 0.5 µM (≈ 0.177 µg/mL); against Mycobacterium kansasii [6], 4 µM (≈ 1.42 µg/mL). In addition, the MIC with Mycobacterium kansasii [7] and against Mycobacterium kansasii [8] was 4 µM (≈ 1.42 µg/mL) in each case.
